We go through 36 compounds from ChEMBL document CHEMBL1126691, “Application of the hypersurface iterative projection method to bicyclic pyrazolidinone antibacterial agents” (1993).

The term MIC denotes the least concentration at which growth counts as inhibited.

In this assay the test system is Pseudomonas. Description: Minimum inhibitory concentration against Pseudomonas species. The class given is functional. The gist of the method:
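MIC in µg/mL, determined by the 2-fold serial agar dilution method. These readings were excluded from the geometric-mean MIC used for the QSAR analysis.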
The compound `CO/N=C(\C(=O)NC1CN2CC(S(C)(=O)=O)=C(C(=O)O)N2C1=O)c1csc(N)n1` (stereo unspecified) returned an MIC of more than 128 µg/mL.
`CO/N=C(\C(=O)N[C@H]1CN2CC(C#N)=C(C(=O)O)N2C1=O)c1csc(N)n1` displayed an MIC of more than 128 µg/mL.
Then `CO/N=C(\C(=O)N[C@H]1CN2CC(C(=O)OCc3ccccc3)=C(C(=O)O)N2C1=O)c1csc(N)n1`, with more than 128 µg/mL.
The value for `CO/N=C(\C(=O)N[C@H]1CN2CC(S(=O)(=O)c3ccccc3)=C(C(=O)O)N2C1=O)c1csc(N)n1` was more than 128 µg/mL; that for `CO/N=C(\C(=O)N[C@H]1CN2CC(NC(=O)OC)=C(C(=O)O)N2C1=O)c1csc(N)n1` was more than 128 µg/mL; that for `CO/N=C(\C(=O)N[C@H]1CN2CC(S(=O)(=O)N(C)C)=C(C(=O)O)N2C1=O)c1csc(N)n1` was more than 128 µg/mL.
The value for `CO/N=C(\C(=O)N[C@H]1CN2CC(C(=O)c3ccccc3)=C(C(=O)O)N2C1=O)c1csc(N)n1` was more than 128 µg/mL.
For the compound `CO/N=C(\C(=O)N[C@H]1CN2CC(C(C)=O)=C(C(=O)O)N2C1=O)c1csc(N)n1`, the MIC is more than 128 µg/mL.
`CO/N=C(\C(=O)N[C@H]1CN2CC=C(C(=O)O)N2C1=O)c1csc(N)n1` came in with an MIC of more than 128 µg/mL.
The value for `CO/N=C(\C(=O)N[C@H]1CN2CC(c3cccs3)=C(C(=O)O)N2C1=O)c1csc(N)n1` was more than 128 µg/mL; that for `CO/N=C(\C(=O)N[C@H]1CN2CC(C(=O)CF)=C(C(=O)O)N2C1=O)c1csc(N)n1` was more than 128 µg/mL.
The value for `CO/N=C(\C(=O)N[C@H]1CN2CC(SC)=C(C(=O)O)N2C1=O)c1csc(N)n1` was more than 128 µg/mL.
`CCOP(=O)(OCC)C1=C(C(=O)O)N2C(=O)[C@@H](NC(=O)/C(=N\OC)c3csc(N)n3)CN2C1` registered an MIC of more than 128 µg/mL.
The value for `CO/N=C(\C(=O)N[C@H]1CN2CC(C(=O)O)=C(C(=O)O)N2C1=O)c1csc(N)n1` was more than 128 µg/mL; that for `CO/N=C(\C(=O)N[C@H]1CN2CC(C(F)(F)F)=C(C(=O)O)N2C1=O)c1csc(N)n1` was more than 128 µg/mL; that for `CO/N=C(\C(=O)N[C@H]1CN2CC(Sc3nnnn3C)=C(C(=O)O)N2C1=O)c1csc(N)n1` was more than 128 µg/mL.
Then `CO/N=C(\C(=O)N[C@H]1CN2CC(C(=O)Nc3ccccc3)=C(C(=O)O)N2C1=O)c1csc(N)n1`, with more than 128 µg/mL; and `CO/N=C(\C(=O)N[C@H]1CN2CC(S(=O)(=O)CCNC(C)=O)=C(C(=O)O)N2C1=O)c1csc(N)n1`, with more than 128 µg/mL.
Then `CO/N=C(\C(=O)N[C@H]1CN2CC(c3ccccn3)=C(C(=O)O)N2C1=O)c1csc(N)n1`, with more than 128 µg/mL; and `CO/N=C(\C(=O)N[C@H]1CN2CC(P(=O)(OC)OC)=C(C(=O)O)N2C1=O)c1csc(N)n1`, with more than 128 µg/mL; and `CCS(=O)(=O)C1=C(C(=O)O)N2C(=O)[C@@H](NC(=O)/C(=N\OC)c3csc(N)n3)CN2C1`, with more than 128 µg/mL.
`CO/N=C(\C(=O)N[C@H]1CN2CC(c3ccccc3)=C(C(=O)O)N2C1=O)c1csc(N)n1` displayed an MIC of more than 128 µg/mL.
The value for `CCOC(=O)C1=C(C(=O)O)N2C(=O)[C@@H](NC(=O)/C(=N\OC)c3csc(N)n3)CN2C1` was more than 128 µg/mL.
`CCC(=O)C1=C(C(=O)O)N2C(=O)[C@@H](NC(=O)/C(=N\OC)c3csc(N)n3)CN2C1`: the MIC is more than 128 µg/mL.
Then `CCCOC(=O)C1=C(C(=O)O)N2C(=O)[C@@H](NC(=O)/C(=N\OC)c3csc(N)n3)CN2C1`, with more than 128 µg/mL; and `CO/N=C(\C(=O)N[C@H]1CN2CC(S(=O)(=O)c3c(C)noc3C)=C(C(=O)O)N2C1=O)c1csc(N)n1`, with more than 128 µg/mL; and `CNC(=O)C1=C(C(=O)O)N2C(=O)[C@@H](NC(=O)/C(=N\OC)c3csc(N)n3)CN2C1`, with more than 128 µg/mL.
The value for `CO/N=C(\C(=O)N[C@H]1CN2CC(Sc3nnc(C)s3)=C(C(=O)O)N2C1=O)c1csc(N)n1` was more than 128 µg/mL.
The value for `C=CCO/N=C/C1=C(C(=O)O)N2C(=O)[C@@H](NC(=O)/C(=N\OC)c3csc(N)n3)CN2C1` was more than 128 µg/mL; that for `CO/N=C(\C(=O)N[C@H]1CN2CC(/C=N/OC)=C(C(=O)O)N2C1=O)c1csc(N)n1` was more than 128 µg/mL.
In the case of `CO/N=C(\C(=O)N[C@H]1CN2CC(C(=O)C(F)(F)F)=C(C(=O)O)N2C1=O)c1csc(N)n1`, the MIC was more than 128 µg/mL.
Then `CO/N=C(\C(=O)N[C@H]1CN2CC(c3ccncc3)=C(C(=O)O)N2C1=O)c1csc(N)n1`, with more than 128 µg/mL; and `CO/N=C(\C(=O)N[C@H]1CN2CC(C(=O)OC)=C(C(=O)O)N2C1=O)c1csc(N)n1`, with more than 128 µg/mL; and `C=CC1=C(C(=O)O)N2C(=O)[C@@H](NC(=O)/C(=N\OC)c3csc(N)n3)CN2C1`, with more than 128 µg/mL.
The value for `CO/N=C(\C(=O)N[C@H]1CN2CC(/C=N/OCCc3ccccc3)=C(C(=O)O)N2C1=O)c1csc(N)n1` was more than 128 µg/mL; that for `CO/N=C(\C(=O)N[C@H]1CN2CC(COC(C)=O)=C(C(=O)O)N2C1=O)c1csc(N)n1` was more than 128 µg/mL.
